# Sampled rows, rich in hits. Any-hit rate of the full collection: about 1.2%.
# proCasp7 act: activates human procaspase-7, counter-screen for procaspase-3 activators. 330,000 compounds, 0.093% hits. recombinant procaspase-7, Ac-DEVD-pNA absorbance 405 nm; D23A/D198A/D206A triple mutant, cannot self-cleave; scale: DMSO 0, 5 µM enzyme 100. P55210. AID 463210. activation, % at 8.5 µM;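 active means percent activation above the screen-wide mean plus 3 SD, cut at about 25% in these data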
# Target sequence (P55210 whole entry D23A/D198A/D206A): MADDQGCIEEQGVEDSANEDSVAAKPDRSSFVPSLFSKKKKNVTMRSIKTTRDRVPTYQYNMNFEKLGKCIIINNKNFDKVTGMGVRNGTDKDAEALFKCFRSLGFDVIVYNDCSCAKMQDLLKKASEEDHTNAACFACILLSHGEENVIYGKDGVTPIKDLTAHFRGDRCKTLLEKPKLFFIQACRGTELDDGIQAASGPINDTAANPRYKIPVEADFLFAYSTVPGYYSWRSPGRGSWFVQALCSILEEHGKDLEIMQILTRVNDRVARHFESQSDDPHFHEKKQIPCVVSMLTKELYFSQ
#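 signal = Epi-absorbance of released pNA at 405 nm, two timepoints | assay system = Uncleavable procaspase-7 mutant enzyme | reagent = Ac-DEVD-pNA substrate, 400 µM as added | times = 1 h enzyme–compound preincubation and 2 h substrate reaction, both 25 °C | benchmarks = low DMSO alone, high DMSO plus 5 µM PC-7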
# A1 inh: inhibitors of the anti-apoptotic protein A1, read as caspase activation; MEF A1-2A-BIM cells, Caspase-Glo 3/7 luminescence, 3 h; percent of clofoctol response, vehicle zero; caspase activation, % (test concentration not listed); 330,000 compounds, 0.066% hits; AID 2462;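 active means over half of replicate activation scores above 10%, or exactly half above 10 with the replicate mean above 10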
# proCasp3 act: activators of human procaspase-3 | activation, % at 8.5 µM | 330,000 compounds, 0.11% hits | AID 463141 | P42574 | recombinant procaspase-3 D3A, Ac-DEVD-pNA absorbance 405 nm;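 active means activation above the mean of all tested compounds plus 3 SD, cut at about 21% in these data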;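 further: 0% = DMSO alone and 100% = DMSO wells spiked with extra 5 µM PC-3 D3A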
# Target sequence (P42574 whole entry D9A/D28A/D175A): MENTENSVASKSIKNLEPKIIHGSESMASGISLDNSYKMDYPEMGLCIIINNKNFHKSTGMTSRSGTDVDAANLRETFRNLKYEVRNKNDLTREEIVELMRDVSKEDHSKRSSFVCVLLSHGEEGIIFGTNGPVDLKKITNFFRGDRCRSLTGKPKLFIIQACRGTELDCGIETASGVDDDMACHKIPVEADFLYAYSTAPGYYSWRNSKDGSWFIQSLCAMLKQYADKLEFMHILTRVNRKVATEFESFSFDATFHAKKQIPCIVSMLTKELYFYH
#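 Test system: Procaspase-3 D3A mutant; medium: Zinc-free HEPES/NaCl buffer with 0.01% Triton X-100 at pH 7.4; reagent: DEVD-pNA substrate; doses: one concentration, 8.5 µM nominal, 0.8% DMSO; times: 1 h preincubation plus 2 h reaction at 25 °C; signal: Epi-absorbance at 405 nm of released p-nitroaniline, 0 and 120 min; replicates: singlicate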
# MsrA inhibitor: inhibits bovine methionine sulfoxide reductase A. 360,000 compounds, 0.75% hits. purified bovine MsrA, absorbance read-out. inhibition, % at 15.5 µM; in the data active means inhibition above about 4.5%;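 further: 0% = vehicle wells with enzyme and 100% = reference inhibitor wells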
# MsrA act: bovine methionine sulfoxide reductase A activation; purified bovine MsrA, absorbance read-out; 360,000 compounds, 0.3% hits; activation, % at 10.6 µM; AID 602163; in the data active means activation above about 7.5%;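 further: 0% = vehicle and 100% = reference activator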
# PC3 D3A act: counter-screen: procaspase-3 (human) activation; activation, % at 8.5 µM; shares compounds with proCasp7 act; 290 tested, under 10 active; recombinant PC-3 D3A, Ac-DEVD-pNA absorbance 405 nm; aspartates 9, 28, 175 changed to alanine; 100% = enzyme control;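 active means mean percent activation across triplicates above a set limit taken from the earlier primary procaspase-3 screen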;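 further: 0% = DMSO wells and 100% = DMSO wells with 5 µM added PC-3 D3A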
# PC7 dual conf: procaspase-7 (human) activation, dual activator confirmation | shares compounds with proCasp7 act | 290 tested, under 10 active | activation, % at 8.5 µM | recombinant procaspase-7, Ac-DEVD-pNA absorbance 405 nm; D23A/D198A/D206A mutant that cannot self-cleave;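 active means mean activation above a set limit carried over from the earlier primary screen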;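 further: 0% = DMSO only and 100% = DMSO with added 5 µM PC-7 enzyme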
# Starred values were filed as active, the others as inactive; u = inconclusive; x = no result shown.
SMILES,proCasp7 act,A1 inh,proCasp3 act,MsrA inhibitor,MsrA act,PC3 D3A act,PC7 dual conf
COc1cccc(CNc2nc3ccccc3n2CCN2CCCCC2)c1OC,1.8,-0.3,3.0,1.2,-1.7,x,x
COC(=O)C1=CC(=O)N2CCN=C2S1,x,x,x,1.6,x,x,x
COC(=O)N1C[C@H](O)[C@H](O)C[C@@H]1c1ccccc1Br,x,x,x,-0.9,x,x,x
CCc1cc2c3c(c(=O)oc2cc1O)CCCC3,26.0*,0.2,27.9*,2.6,-2.0,-28.8,-36.2
Cc1cccc(S(=O)(=O)Nc2ccc(-c3nc4ccc(C)cc4s3)cc2)c1,43.4*,0.2,23.4*,3.8,-14.9,-27.0,-32.4
O=C(Cc1cc(=O)oc2cc(O)ccc12)NC(Cc1ccc(Cl)cc1)C(=O)O (configuration not stated),26.9*,0.1,19.5,3.7,-3.8,-30.4,-35.9
CCN(CC)c1ccc(-c2c(C#N)c(N)nc(OC)c2C#N)cc1,27.0*,0.2,60.0*,1.6,-13.2,-27.2,-34.8
COc1ccccc1N(C(=O)c1snc(C(N)=O)c1N)C(C(=O)NC1CCCCC1)c1cccc(OC)c1OC (configuration not stated),37.1*,-0.4,14.0,1.1,-5.0,-20.7,-17.6
COC(=O)[C@]1(C)N[C@H](CN(C)S(=O)(=O)c2ccc(OC(F)(F)F)cc2)[C@@H]2C(=O)N(Cc3ccccc3)C(=O)[C@@H]21,2.0,x,1.6,-0.8,-0.4,x,x
COC(=O)[C@]12C[C@H](CC(=O)NCC34CC5CC(CC(C5)C3)C4)C(=O)N(Cc3ccccc3)C1=C[C@H](C(C)C)O[C@@H]2C1CC1,x,x,x,0.3,x,x,x
CC(=O)C1=C(C)N(Cc2ccc(Cl)cc2)C(=S)NC1c1cccc(Br)c1 (configuration not stated),x,x,x,1.2,x,x,x
CCN1CCN(CCCNC(=O)c2ccc(/C=C3/Oc4ccccc4N(Cc4cccc(C)c4)C3=O)cc2)CC1,27.5*,0.4,8.1,x,-1.6,-28.6,-35.5
COc1cc(OC)c(OC)cc1/C=C1/Cc2ccccc2C1=O,27.6*,0.3,13.3,0.7,-1.4,-1.2,0.7
O=C(N[C@H](Cc1ccccc1)C(=O)NCCCc1ccccc1)[C@H]1O[C@@H](n2ccc(=O)[nH]c2=O)[C@H](O)[C@@H]1O,x,x,x,-0.1,x,x,x
O=C(NCCCN1CCOCC1)c1ccc(/C=C2\Oc3ccccc3N(Cc3ccccc3F)C2=O)cc1,49.6*,0.7,22.3*,1.0,0.5,-29.3,-35.7
O=C(NC(NC1CCS(=O)(=O)C1)C(=O)c1ccccc1)c1ccc(Cl)cc1 (configuration not stated),47.0*,0.6,5.5,-0.9,-2.5,1.7,2.6
COC(=O)c1ccc(CNC(=O)[C@@H]2CCCN2S(=O)(=O)c2ccccc2F)cc1,26.4*,0.7,7.7,-0.3,-6.2,2.6,0.6
CCc1ccc(-c2cc(C)no2)cc1S(=O)(=O)N1CCN(c2ccccc2)CC1,15.5,1.3,6.6,-1.4,-0.8,x,x
CCCOc1ccc(C(=O)CCC(=O)OCC(=O)Nc2cccc(S(N)(=O)=O)c2)cc1,x,x,x,-1.3,-0.3,x,x
COc1ccc(S(=O)(=O)N2CCCc3nc(-c4ccc(F)cc4)ccc32)cc1,x,x,x,-0.7,x,x,x
COc1ccc(C(=O)C2CN(c3ccccc3)CC2c2ccc(Cl)cc2)cc1 (configuration not stated),28.9*,0.0,13.5,-0.5,-3.6,2.9,2.2
CCOc1cc(C2C(C(=O)OC)=CN(Cc3ccc(Cl)cc3)C=C2C(=O)OC)ccc1O,56.1*,1.1,27.4*,-0.1,-0.6,-1.5,-2.6
CSc1ccccc1NC(=O)c1cc2c(=O)n3ccccc3nc2s1,38.5*,u,-5.6,0.8,-6.4,-29.1,-34.6
COC(=O)c1cc2c(c3c4cc(F)ccc4n(S(=O)(=O)c4ccccc4)c13)C(=O)N(Cc1ccc(C(F)(F)F)cc1)C2,x,x,x,1.0,x,x,x
Cc1nn(-c2ccccc2)c(N2CCCC2)c1/C=N/NC(=O)c1ccccc1O,8.1,0.1,5.8,1.1,-4.6,x,x
SMILES,proCasp7 act,A1 inh,proCasp3 act,MsrA inhibitor,MsrA act,PC3 D3A act,PC7 dual conf
O=C(N/N=C/c1c[nH]c2ccccc12)c1cc(-c2ccc(-c3ccccc3)cc2)n[nH]1,5.0,0.1,-3.7,4.2,-3.2,x,x
NS(=O)(=O)c1ccc(N2N=C(c3ccccc3)CC2c2cccc(F)c2)cc1 (configuration not stated),67.4*,0.2,39.5*,1.0,-4.9,-30.1,-36.6
CC1(C)CC(NCc2ccccc2)=CC(=S)N1,x,x,x,x,0.6,x,x
CC(C)CNc1cccc2c1S(=O)(=O)N[C@@H](Cc1ccccc1)CO2,x,x,x,0.2,x,x,x
O=[N+]([O-])c1cccc(I)c1,x,x,x,-0.3,x,x,x
Cc1cc2c(c(=O)o1)[C@@]1(C(=O)N(C)c3cc(Br)ccc31)C1=C(CCCC1=O)O2,x,x,x,0.7,x,x,x
CCOC(=O)Cc1nc2ccccc2[nH]1,78.5*,0.3,20.6,0.9,-4.2,2.9,-0.8
O=C(COC(=O)c1cc(-c2cccs2)nc2ccccc12)NCc1ccco1,-1.4,-0.6,2.3,0.0,-1.8,x,x
NS(=O)(=O)c1ccc(N2N=C(c3ccc(Br)cc3)CC2c2ccc(F)cc2)cc1 (configuration not stated),20.2,0.0,3.1,2.3,-5.5,x,x
COc1ccc(C2CC(=O)C(c3ccccc3C)=CN2Cc2ccccc2)cc1 (configuration not stated),x,x,x,2.5,x,x,x
COc1ccc(C2CC(c3ccccc3)=NN2c2ccc(S(N)(=O)=O)cc2)cc1OC (configuration not stated),25.8*,-0.9,9.6,2.5,-7.9,-28.8,-35.7
O=C1Nc2ccccc2O/C1=C\c1ccccc1Br,29.3*,-1.5,36.4*,0.1,-1.4,-19.8,-23.2
CCNC(=O)N(C)[C@H]1C[C@H]2c3[nH]c4c(-c5ccccc5)cccc4c3CCN2C(=O)[C@H]1[C@H](C)O,x,x,x,0.4,x,x,x
COc1ccc(OC)c(CNC(=O)C2CCC(=O)N(CCCN3CCCC3=O)C2)c1 (configuration not stated),x,-0.5,x,0.7,-8.2,x,x
O=C(NC1CC1)c1ccc(NS(=O)(=O)c2ccccc2)cc1,4.4,-0.6,8.6,0.7,-1.8,x,x
Cc1ccc2c(n1)sc1c(-c3ccccc3)c(C#N)c(N)nc12,44.1*,-2.7,79.0*,-0.5,-2.1,-30.0,-35.8
COc1cc2c(cc1OC)C1(C)N(CC2)C(C(C)=O)=NN1c1ccc(Cl)cc1 (configuration not stated),36.9*,-0.3,28.4*,1.0,-4.4,-27.8,-36.0
CCC(C)NC(=O)CSc1ccc(NC(C)=O)cc1 (configuration not stated),39.1*,1.3,-3.7,0.7,-9.3,1.8,6.9
COc1cccc(C=NCC(C)N=Cc2cccc(OC)c2O)c1O (configuration not stated),82.3*,-0.2,6.9,-0.8,-1.1,-0.7,-1.2

# High-throughput results as filed in PubChem BioAssay.
